TNAP inh noacc: TNAP (human) inhibition, acceptor-free conditions. inhibition, % at 20 µM. 200,000 tested, 0.26% active. AID 1012. purified TNAP, CDP-star luminescence, 30 min. P05186;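 active = tissue-nonspecific alkaline phosphatase inhibition above about 50% at 20 µM in the single-dose screen, limit read from the data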;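 note: 0% = DMSO negative control and 100% = EDTA positive control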
ABCB6 inh 2: blocks the human ABCB6 transporter; Q9NP58; K562-ABCB6 porphyrin accumulation, flow cytometry, 1 h; hits give low values; fluorescence ratio to DMSO, % at 10 µM; 360,000 tested, 0.19% active; AID 602162;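 active = fluorescence ratio to DMSO below 75%, the collection mean minus 3 SD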;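 note: signal is porphyrin accumulated inside mitochondria; 100% equals median channel fluorescence of DMSO control wells; lower ratio means ABCB6 inhibition with less porphyrin fluorescence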
Target sequence (Q9NP58 whole entry, looked up): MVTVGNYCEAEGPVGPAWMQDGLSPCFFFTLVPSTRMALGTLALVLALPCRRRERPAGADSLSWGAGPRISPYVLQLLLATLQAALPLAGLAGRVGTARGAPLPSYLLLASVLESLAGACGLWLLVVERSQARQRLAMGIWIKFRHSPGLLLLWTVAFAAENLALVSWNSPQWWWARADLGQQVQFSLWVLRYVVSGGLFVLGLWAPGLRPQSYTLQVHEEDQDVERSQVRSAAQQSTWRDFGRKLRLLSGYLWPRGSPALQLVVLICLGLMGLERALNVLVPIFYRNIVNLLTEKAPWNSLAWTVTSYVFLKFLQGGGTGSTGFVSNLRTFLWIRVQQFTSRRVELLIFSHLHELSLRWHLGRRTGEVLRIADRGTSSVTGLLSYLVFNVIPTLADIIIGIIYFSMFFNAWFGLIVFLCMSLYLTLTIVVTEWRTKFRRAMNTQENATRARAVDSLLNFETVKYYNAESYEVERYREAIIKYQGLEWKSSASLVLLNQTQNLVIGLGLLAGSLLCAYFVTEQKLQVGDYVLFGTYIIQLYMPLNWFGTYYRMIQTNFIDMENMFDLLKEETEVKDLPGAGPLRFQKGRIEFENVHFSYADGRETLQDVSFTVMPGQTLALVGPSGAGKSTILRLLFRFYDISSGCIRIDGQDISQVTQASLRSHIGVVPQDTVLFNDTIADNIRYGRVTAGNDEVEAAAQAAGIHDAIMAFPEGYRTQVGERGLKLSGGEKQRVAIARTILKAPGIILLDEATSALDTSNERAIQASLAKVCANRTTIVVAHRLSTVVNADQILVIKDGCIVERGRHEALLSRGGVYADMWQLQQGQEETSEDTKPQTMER
CHT inh: inhibitors of human choline transporter CHT; 310,000 tested, 0.86% active; AID 488975; CHT-expressing cells, membrane potential dye, choline response; hits give low values; Q9GZV3; B-score at 10 µM;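 active = B-score over 3 SD under the library average, and starting fluorescence ratio not unusually high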;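 note: choline stimulus applied at its EC90 after an EC20 pre-addition; B-score computed on integrated fluorescence ratio after choline addition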
CHT allo act: human CHT allosteric activation; Q9GZV3; CHT-expressing cells, membrane potential dye, choline EC20; hits give high values; LV-AA mutant CHT in HEK293 cells; B-score at 10 µM; 310,000 tested, 0.49% active; AID 488977;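 active = initial fluorescence not abnormally high and integrated response B-score, plate-corrected, over 3 SD above library mean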
TNAP inh hi DEA: TNAP (human) inhibition, high acceptor; inhibition, % at 20 µM; purified TNAP, CDP-star luminescence, 1 M DEA; 200,000 tested, 0.03% active;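 active = over 50% inhibition of tissue-nonspecific alkaline phosphatase at 20 µM in the single-dose screen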;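 note: plate controls were DMSO wells for no effect and EDTA-quenched wells as full inhibition for full effect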
TNAP act hiacc: activators of human TNAP at high phosphate acceptor concentration | P05186 | purified TNAP, CDP-star luminescence, 1 M DEA, 30 min; hits give high values; 0 = EDTA background, 1 = DMSO-only activity | activation factor at 20 µM | 200,000 tested, under 10 active;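 active = activation factor at least 2 at 20 µM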
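Test system – human TNAP · Doses – 20 µM single point · Incubation – 30 min, room temperature · Signal – luminescent substrate turnover signal · Read-out basis – activation factor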
CHT block conf: confirmation of human choline transporter CHT inhibitors; shares compounds with CHT inh; CHT-expressing cells, choline membrane potential dye; LV-to-AA substituted CHT, HEK293 cells; 2,400 tested, 70% active; CHT activity remaining % of control (hits give low values), % at 10 µM;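 active = choline transporter activity left, mean of duplicates at 10 µM, below buffer-only control mean minus 3 SD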;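 note: depolarization triggered by choline at its EC90 following an EC20 pre-addition; 0% = hemicholinium-3 full block and 100% = buffer-only control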
HEK293 MPD ctr: CHT inhibitor counter-screen hit in parental HEK293 cells | shares compounds with CHT inh | membrane potential dye, choline response; active = decrease or increase beyond buffer ±3SD | membrane potential ratio readout (active if shifted either direction beyond buffer ±3SD; no single direction) at 10 µM | 2,400 tested, 4% active;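 note: parental cells lack the transporter so any hit is non-specific; ratio is peak minus trough fluorescence over baseline after EC90 choline challenge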
* marks the source's active call; other numbers are inactive results; i = inactive; . = not tested or not shown. The list is not random: actives were taken first. Their share in the collection is about 1.4%.

SMILES	TNAP inh noacc	ABCB6 inh 2	CHT inh	CHT allo act	TNAP inh hi DEA	TNAP act hiacc	CHT block conf	HEK293 MPD ctr
Cc1cc(Cl)ccc1OC(C)C(=O)Nc1ccc(S(=O)(=O)Nc2cnc3ccccc3n2)cc1 (configuration not stated)	-4	92	-11*	i	-3	1	43%*	i
O=C(Nc1ccc(S(=O)(=O)Nc2cnc3ccccc3n2)cc1)c1cc(F)c(F)cc1Cl	.	97	-6.6*	i	.	.	27%*	i
OCCCn1c(CCNc2nc(-c3ccc(Cl)cc3)cs2)nc2cc(C(F)(F)F)ccc21	.	99	i	i	.	.	.	.
O=[N+]([O-])c1c(Nc2cccc(O)c2)cc(Cl)c2nonc12	.	88	-7.4*	i	.	.	28%*	i
O=C(NNC(=O)c1cc([N+](=O)[O-])ccc1Cl)c1cccs1	-9	100	i	i	-2	1	.	.
CC1CCN(c2oc(Cc3cccc4ccccc34)nc2C#N)CC1	-21	108	i	i	-11	1.1	.	.
CCc1ccc(C(C)NC(=S)NC2CCCCC2)cc1 (configuration not stated)	.	97	-8.1*	i	.	.	49%*	i
NC(=O)/C(=C\c1cccnc1)NC(=O)c1ccccc1	-2	90	i	i	-6	1.1	.	.
CC/C(=N\NC(=O)CNC(=O)/C=C/c1ccc(OC)cc1)c1ccccc1	.	92	i	i	.	.	.	.
Cc1onc(-c2ccccc2)c1C(=O)NNC(=S)NC(=O)c1ccc(Br)cc1	-16	99	-6.2*	i	2	1	55%*	i
NC(=O)[C@@H]1CCCN1Cc1c(C(=O)N2CCc3ccccc3C2)nc2ccc(Cl)cn12	.	93	i	i	.	.	.	.
COCCn1c(CN2CCN(c3cccc(Cl)c3)CC2)nc2c1c(=O)n(C)c(=O)n2C	-11	99	-7.3*	i	-6	1.1	-5.6%*	i
Cc1ccnc(SCc2cc(=O)c(OC(=O)c3ccccc3)co2)n1	-17	96	i	i	-3	1	.	.
CC(C)N(C)CCOC(=O)C1COc2ccccc2O1 (configuration not stated)	.	94	-6*	i	.	.	7.5%*	i
Cc1ccc(/C=N/NC(=O)c2cccc(S(=O)(=O)N3CCOCC3)c2)o1	-11	99	i	i	-4	1	.	.
CN(C)CCOC(=O)Cc1ccc(Cl)cc1	-8	103	-10*	i	-2	1	63%*	i
O=C(NC1CCCCC1)C(c1ccc2ncccc2c1)N(Cc1ccccc1)C(=O)c1ccc2c(c1)OCCO2 (configuration not stated)	-2	100	-6.7*	i	4	1	47%*	i
Cn1nc(C(F)(F)F)c(-c2ccccc2)c1NC(=O)CCC(=O)O	.	100	i	i	.	.	.	.
Cc1c(NCc2cc(Cl)cc(Cl)c2O)c(=O)n(-c2ccccc2)n1C	13	100	-5*	i	0	1	i	i
O=C(Cc1ccc(-n2c(=O)c3ccccc3n(Cc3ccccc3F)c2=O)cc1)NCC1CCCO1 (configuration not stated)	-12	99	-7.8*	i	3	1	41%*	i
C[C@@H](NCCCn1cnc2c(OCc3ccccc3)ncnc21)c1cccc2ccccc12	.	101	.	.	.	.	.	.
Cn1c(CNC(=O)CCNC(=O)c2ccc(F)c(F)c2)cc(=O)n(C)c1=O	.	101	i	i	.	.	.	.
Cc1noc2ncnc(Sc3ccc(Br)cc3)c12	-10	100	i	i	-5	1	.	.
O=C1NC[C@H](Cc2ccccc2)N(C[C@@H]2CCCN2C[C@H](Cc2ccccc2)N2C[C@H](Cc3ccccc3)N(CCc3ccccc3)C(=O)C2=O)C1=O	.	98	.	.	.	.	.	.
CC(Oc1ccc(Cl)cc1Cl)C(=O)NC1=NN(c2ccccc2)C(=O)C1 (configuration not stated)	-14	103	-6.3*	i	-3	1	39%*	i
SMILES	TNAP inh noacc	ABCB6 inh 2	CHT inh	CHT allo act	TNAP inh hi DEA	TNAP act hiacc	CHT block conf	HEK293 MPD ctr
CN(C)CCCNC(NC(=O)/C=C/c1ccccc1)C(Cl)(Cl)Cl (configuration not stated)	.	104	i	i	.	.	.	.
CC(C)(C)C(C(=O)n1cccc1C#N)c1ccccc1 (configuration not stated)	.	93	.	.	.	.	.	.
CCOC(=O)COc1ccc(S(=O)(=O)NCc2ccco2)cc1	0	93	-7.6*	i	1	1	i	i
COc1cc(OC)c2c(-c3ccccc3)cc(=O)oc2c1C(CCN1CCCCC1)c1ccc2c(c1)OCO2 (configuration not stated)	.	92	-9.5*	i	.	.	45%*	i
COc1ccccc1C(=O)NC(C)c1cccc2ccccc12 (configuration not stated)	.	98	-5.7*	i	.	.	54%*	i
COc1cccc(C(NC(C)=O)c2nc(-c3csc4ccccc34)cs2)c1 (configuration not stated)	.	92	.	.	.	.	.	.
CCOC(=O)N/N=C/c1ccc(OCCSc2ccc(Cl)cc2)c(OCC)c1	-9	99	-5*	i	-4	1	i	i
Cc1cc(NS(=O)(=O)c2ccc(NC(=O)/C=C/c3c(F)cccc3Cl)cc2)nc(C)n1	.	97	-5.7*	i	.	.	31%*	i
Cc1ccc(C(=O)N/C(=C/c2ccco2)C(=O)Nc2cccc(C)c2)cc1	-12	101	-5.7*	i	-4	1	62%*	i
Cc1cc(OCC(=O)OCC(=O)N2CCCc3ccccc32)ccc1Cl	.	355	.	.	.	.	.	.
CC(C)C(NC(=O)c1ccccc1Br)c1ccccc1 (configuration not stated)	-13	102	-5.3*	i	-7	1.1	i	i
CCn1cc(CNCc2cn(C)nc2-c2ccc(C3CCCCC3)cc2)cn1	-5	95	.	.	-3	1	.	.
COc1ccc(Cn2c(=O)c3[nH]cnc3n(-c3ccccc3C)c2=O)cc1	.	102	-5.5*	i	.	.	56%*	i
